Source: PubChem
The entries come from a sample that favours hits as a whole.
MMP-13 inhibitor: MMP13 (human) collagenase inhibition; P45452; MMP-13 fTHP FRET cleavage, Mca fluorescence; inhibition, % at 4 µM; 65,000 compounds, 0.07% hits; AID 570;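 active means inhibition above the mean of compound-free control plate wells plus 3 SD, cut at about 14% in these data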;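 further: 0% = DMSO wells and 100% = wells with reference MMP-13 inhibitor after basal subtraction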
Ec RNAP inh: Escherichia coli RNA polymerase inhibition. P0A8V2. E. coli RNA polymerase, fluorescence transcription assay. inhibition, %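 (tested at 10 µM)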. 62,000 compounds, 0.2% hits. AID 559; in the data active means inhibition above about 20%;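 further: 0% = enzyme without compound and 100% = no enzyme blank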
Target sequence (P0A8V2 whole entry, looked up): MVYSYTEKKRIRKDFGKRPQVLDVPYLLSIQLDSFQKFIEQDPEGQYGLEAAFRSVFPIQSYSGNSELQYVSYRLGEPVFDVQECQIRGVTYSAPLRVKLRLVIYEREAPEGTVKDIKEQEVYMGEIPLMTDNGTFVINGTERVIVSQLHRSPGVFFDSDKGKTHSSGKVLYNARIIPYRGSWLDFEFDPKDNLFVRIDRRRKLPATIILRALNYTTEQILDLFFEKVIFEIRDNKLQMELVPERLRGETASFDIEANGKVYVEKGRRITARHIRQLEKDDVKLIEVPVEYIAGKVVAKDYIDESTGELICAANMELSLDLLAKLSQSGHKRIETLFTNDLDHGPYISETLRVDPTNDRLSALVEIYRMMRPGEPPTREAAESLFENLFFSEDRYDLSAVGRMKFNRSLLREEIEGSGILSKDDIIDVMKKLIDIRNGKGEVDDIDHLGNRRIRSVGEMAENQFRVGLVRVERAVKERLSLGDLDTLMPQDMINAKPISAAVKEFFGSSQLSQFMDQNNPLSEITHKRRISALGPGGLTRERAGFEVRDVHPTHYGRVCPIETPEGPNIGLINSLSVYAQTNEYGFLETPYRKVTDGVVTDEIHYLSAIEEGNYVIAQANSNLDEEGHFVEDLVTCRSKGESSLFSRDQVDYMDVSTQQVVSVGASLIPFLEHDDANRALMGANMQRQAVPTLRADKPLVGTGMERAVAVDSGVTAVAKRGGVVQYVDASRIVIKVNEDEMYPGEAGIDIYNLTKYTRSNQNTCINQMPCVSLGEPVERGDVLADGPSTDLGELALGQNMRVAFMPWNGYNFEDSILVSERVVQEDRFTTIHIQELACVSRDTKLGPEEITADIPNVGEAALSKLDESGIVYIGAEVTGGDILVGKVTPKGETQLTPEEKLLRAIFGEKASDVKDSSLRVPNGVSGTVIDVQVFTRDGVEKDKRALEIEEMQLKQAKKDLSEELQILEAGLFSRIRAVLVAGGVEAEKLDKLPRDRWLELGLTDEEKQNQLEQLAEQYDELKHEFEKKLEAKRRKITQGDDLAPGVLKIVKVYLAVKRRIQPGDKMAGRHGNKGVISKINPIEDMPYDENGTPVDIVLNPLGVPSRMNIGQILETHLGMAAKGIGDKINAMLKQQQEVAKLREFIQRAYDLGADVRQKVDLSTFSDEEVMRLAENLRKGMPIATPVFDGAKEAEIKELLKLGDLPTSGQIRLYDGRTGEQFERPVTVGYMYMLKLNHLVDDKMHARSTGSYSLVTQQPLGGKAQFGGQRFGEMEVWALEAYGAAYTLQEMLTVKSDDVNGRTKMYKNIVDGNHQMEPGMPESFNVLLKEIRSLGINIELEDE
E coli WT exp: blocks growth of wild type E. coli BW25113; 98,000 compounds, 0.15% hits; AID 710; OD600 absorbance; growth inhibition, % at 100 µM;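 active means growth inhibition above about 50% at one test dose, limit read from the data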;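 further: growth measured after 20 h incubation at 37 °C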
HePTP inh: inhibitors of human HePTP phosphatase | P35236 | recombinant HePTP phosphatase activity, OD absorbance | inhibition, % at 20 µM | 110,000 compounds, 0.64% hits | AID 521; in the data active means inhibition above about 50%;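 further: plate controls were vehicle for no effect and reference inhibitor for full effect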
AP complement: alternative pathway complement inhibition, orthogonal assay; 62,000 compounds, 0.08% hits; Human serum alternative complement pathway, LPS-coated ELISA, C3 deposition; tested in compound mixtures; inhibition, % at 5 µM; AID 1235;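 active means inhibition above 30% in each of the two pooled mixtures holding the compound, so the lower value exceeds 30%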;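 further: 0% = serum in Mg-EGTA without compound and 100% = EDTA serum blank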
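Assay system: human serum alternative complement pathway, C3 deposition on LPS-coated wells; Dosing: 5 µM per compound in ten-compound mixtures; Detection: Anti-C3 ELISA, OD 450 nm; Buffer or medium: Mg2+-EGTA GVB++ buffer containing human serum at 1:15 dilution; Timing: 1 h at 37 °C; Replication: two different pools per compound.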
tolC growth inh: E. coli tolC mutant growth inhibition | E. coli BW25113 tolC mutant growth, OD615 | growth inhibition, % at 10 µM (by protocol) | 65,000 compounds, 2.2% hits;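 active means growth inhibition at or above a cutoff equal to the mean over every tested compound plus 3 SD, cut at about 60% in these data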;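 further: growth measured after 20 h incubation at 37 °C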
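Test system: E. coli BW25113 ΔtolC::kan bacteria | Medium: Kanamycin-containing LB broth (50 µg/mL) | Dosing: One dose of 10 µM final | Times: 20 h incubation with compound, 37 °C | Detection: Optical density read at 615 nm | Read-out basis: Percent growth inhibition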
* = called active by the depositor; / = not tested or not shown.

SMILES	MMP-13 inhibitor	Ec RNAP inh	E coli WT exp	HePTP inh	AP complement	tolC growth inh
CCN(c1ccccc1)c1ncnc2c1cnn2-c1ccccc1	0	-1	-2	1	19	100*
CCOCCn1c(N2CCN(c3ccccc3)CC2)nc2c1c(=O)n(C)c(=O)n2C	2	6	3	-2	-5	-2
Nc1ccc2oc(-c3ccccn3)nc2c1	2	3	2	-7	12	-7
COc1ccccc1-c1nnc(NC(=O)c2ccc(S(=O)(=O)N(C)Cc3ccccc3)cc2)o1	0	10	-13	9	6	95*
NC(=O)C12CC3CC(C1)CC(C(N)=O)(C3)C2	/	/	/	-10	/	/
COc1c(N2CCNC(C)C2)c(F)cc2c(=O)c(C(=O)O)cn(C3CC3)c12 (stereo unspecified)	-57	-8	/	9	-5	97*
CCCCOc1cc(C)nc(NCc2ccccc2)n1	3	1	5	-1	-2	67*
CCOc1ccc(-c2n[nH]c(C)c2Oc2ccccc2OC)c(O)c1	2	0	11	10	8	95*
Cc1ccc(C)c(Cn2nnc3c(=O)[nH]c(C(=O)NCC4CCCO4)nc32)c1 (stereo unspecified)	-1	1	-14	10	6	7
Cc1ccc(N=C2NC(=O)/C(=C/c3ccc(O)c([N+](=O)[O-])c3)S2)cc1Cl	/	/	/	102*	/	/
COC(=O)c1[nH]c2cccc(OC)c2c1NC(=O)CN1CC2(C)CC1CC(C)(C)C2 (stereo unspecified)	-25	7	-4	1	4	62*
COc1ccc(NC(=O)C(=O)NC2CC2)cc1	/	/	/	-4	/	/
CCOC(=O)c1ccccc1NC(=O)c1c(F)c(F)c(F)c(F)c1F	1	7	-4	2	16	65*
COc1ccc2nc(NC(=O)CSc3nnnn3C3CCCCC3)sc2c1	0	3	7	-6	-8	69*
C/C=C/C(=O)N1c2ccc(C)cc2-c2c(ssc2=S)C1(C)C	/	/	/	3	/	/
COc1ccc2[nH]c(=O)c(CNC3CCCCC3)cc2c1	-43	11	3	15	8	-19
CCOc1cc(C(=O)Nc2ccccc2Br)cc(OCC)c1OCC	/	/	/	2	/	/
COc1cc(/C=N/NC(=O)CC(=O)NC(C)C)cc(OC)c1OC	/	/	/	-4	/	/
Cc1ccc(OCC(=O)N/N=C\c2ccc(OC(=O)c3cccs3)cc2)cc1	/	/	/	-10	/	/
CCc1ccc(N2C(=O)/C(=C/c3ccc(I)o3)C(=O)NC2=S)cc1	/	/	/	105*	/	/
CC(=O)Nc1ccc(NS(=O)(=O)c2ccc(NC(C)=O)cc2)cc1	/	/	/	7	/	/
COc1ccc(C(CC(=O)c2ccc(Cl)cc2)Nc2ccc(Br)cc2)cc1 (stereo unspecified)	/	/	/	3	/	/
Cc1cc(C)c2nc3s/c(=C\c4ccc(-c5cc(C)c(C)cc5[N+](=O)[O-])o4)c(=O)n3c2c1	/	/	/	-2	/	/
O=C1OC(c2ccc(-c3ccccc3)cc2)c2ccccc21 (stereo unspecified)	/	/	/	105*	/	/
Cc1cccc(NC(=O)CN(c2ccc(Br)cc2)S(C)(=O)=O)c1	/	/	/	3	/	/
SMILES	MMP-13 inhibitor	Ec RNAP inh	E coli WT exp	HePTP inh	AP complement	tolC growth inh
O=C(Nc1cc(C(F)(F)F)ccc1Cl)c1nc2nc(-c3ccccc3)cc(C(F)(F)F)n2n1	/	/	/	-11	/	/
COc1ccc(NC(=O)COc2cccc(C)c2)c(OC)c1	/	/	/	1	/	/
COc1ccc(C2C(C(C)=O)=C(C)N=c3s/c(=C\c4ccco4)c(=O)n32)c(OC)c1 (stereo unspecified)	6	/	-17	6	23	30
Cc1cc(Cl)ccc1OCC(=O)Nc1cc(Cl)cc(Cl)c1	/	/	/	-14	/	/
CCOc1ccc(N2C(=O)NC(=O)/C(=C\c3ccc(I)o3)C2=O)cc1	/	/	/	25	/	/
CCN(c1ccccc1)S(=O)(=O)c1ccc(NCC2COc3ccccc3O2)nc1 (stereo unspecified)	-1	5	-21	2	21	62*
Cc1cc(C)c2[nH]c(=O)c(C(c3nnnn3CC3CCCO3)N3CCC(C)CC3)cc2c1 (stereo unspecified)	-8	2	-14	5	7	29
O=C(N/N=C/c1ccccc1O)c1cnccn1	/	/	/	104*	/	/
CCCC1(CCC)NC(=O)N(CC(=O)Nc2cccc(OC)c2)C1=O	0	40*	2	13	7	-1
COC(=O)C1=C(C)NC2=C(C(=O)CC(c3cccs3)C2)C1c1ccsc1 (stereo unspecified)	-20	6	-2	8	11	29
Cc1nn(-c2nc3ccccc3n2Cc2ccccc2)c2c1C(=O)CC(C)(C)C2	0	8	-17	-3	-5	91*
